Measured values published in article PMC5384256 (Bioconjugate chemistry, 2015).
Values joined by “and” are separate entries in the source; they are usually repeats but may differ in a detail not shown here. Identical values can stand only once. Values belong to the molecule of their own block, whether it stands above or below them. Where no end group is shown, it is not given here. Cy5.5 = Cy5.5 fluorophore

How the values were obtained:
p-HER2 = assay: Western blot p-HER2, SKBR3 cells; format: cell-based, Human; settings: 48 h
Method in brief: (§1)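 SKBR3 cells (McCoy's) in 6-well plates at ~60% confluence got unlabeled test peptide at 5 or 100 μM. A tyrosine kinase inhibitor positive control was used at 1–1000 nM, alongside 1% DMSO and untreated controls. Cells were harvested at 48 h for Western blot. Antibodies covered total HER2, AKT and ERK1/2, phospho-HER2 (Tyr1248), phospho-AKT (pS473), phospho-ERK1/2 and tubulin.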

p-AKT = assay: Western blot p-AKT, SKBR3 cells; format: cell-based, Human; settings: 48 h
Method in brief: as §1

p-ERK = assay: Western blot p-ERK, SKBR3 cells; format: cell-based, Human; settings: 48 h
Method in brief: as §1

HER2 on HT29 cells [1] = assay: Confocal fluorescence microscopy, HT29 cells; format: cell-based, Human; settings: peptides 5 μM, 30 min, 4 °C
Method in brief: (§2)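 Cells were cultured at 37 °C, 5% CO2 with 10% FBS and 1% pen/strep: HT29 in McCoy's, SW480 in DMEM. After a PBS wash, cells got 5 μM Cy5.5-labeled test or control peptide for 30 min at 4 °C, were washed 3×, fixed in ice-cold 4% PFA for 10 min and mounted with DAPI. Imaging used Cy5.5 and DAPI filters. Intensities were quantified from 3 independent images.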

HER2 on SW480 cells = assay: Confocal fluorescence microscopy, SW480 cells; format: cell-based, Human; settings: peptides 5 μM, 30 min, 4 °C
Method in brief: as §2

[2] = test system: HER2 in colonic adenomas of CPC;Apc mice; assay: In vivo NIR endoscopic imaging of mouse colonic dysplasia, topical peptide; settings: topical 100 μM, 1.5 mL
Method in brief: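 Cy5.5-labeled peptides, 100 μM in 1.5 mL, were delivered into the colon through the endoscope instrument channel and left 5 min. The colon was rinsed 3× with tap water before NIR imaging with a small animal endoscope. Imaging was repeated 2–3 days later with the control peptide. Target-to-background ratios came from mean ROI intensities.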

[3] = test system: HER2 overexpressed by mouse colonic dysplasia; assay: Peptide immunofluorescence on mouse colonic adenoma sections; settings: 2 μM, 10 min, RT, confocal
Method in brief: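 Serial 5-μm sections of formalin-fixed mouse colonic adenoma were incubated with 2 μM Cy5.5-labeled test or control peptide for 10 min at RT. Sections were washed 3× with PBS and mounted with DAPI for confocal imaging. Adjacent sections were H&E stained.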

HER2 on HT29 cells [4] = assay: Apparent association time constant by flow cytometry; format: binding, Human; settings: 5 μM KSP*-Cy5.5, 4 °C, 0-60 min, from k = 0.14 min^−1
Flo1-HER2 cells = assay: Confocal microscopy of FITC-labeled lead peptides with Flo1-HER2 cells; format: cell-based; settings: 10 μM, 4 °C, 1 h, quadruplicate, data log base 2
Method in brief: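 Flo1-HER2 cells (DMEM + G418) and Q-hTERT control cells (Keratinocyte-SFM), ~7500 cells on coverslips, were grown to ~70% confluence and washed with cold PBS. They got 10 μM FITC-labeled peptide for 1 h at 4 °C, were washed 3×, fixed in ice-cold 4% PFA for 10 min and mounted with DAPI. Confocal imaging used a 63× oil objective, in quadruplicate.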

HER2 on HT29 cells [5] = assay: siRNA knockdown of HER2, HT29 cells; format: cell-based, Human; settings: HT29 siCL vs siHER2; confocal; average of 3 images
Method in brief: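 HT29 cells were seeded at 30% confluence in McCoy's 5A with 10% FBS and no antibiotics. Next day they were transfected with HER2-targeting siRNA or a nontargeting pool, and knockdown was confirmed by Western blot. Cy5.5-labeled test peptide and AF488 anti-HER2 binding were imaged confocally, with intensities quantified from 3 independent images.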

HER2 on HT29 cells [6] = assay: Co-localization of peptide and anti-HER2 antibody binding, HT29 cells; format: cell-based, Human; settings: KSP*-Cy5.5 5 μM, 1 h, 4 °C, then anti-HER2 and AF488 secondary
Method in brief: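 HT29 cells got 5 μM Cy5.5-labeled test peptide first (1 h, 4 °C), at under 10 μM to limit interference with antibody binding. Cells were washed, fixed in 4% PFA for 5 min, then stained with primary anti-HER2 and AF488 secondary. Co-localization was scored as Pearson's correlation coefficient.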

[7] = test system: HER2 in colonic adenomas of CPC;Apc mice; assay: In vivo NIR endoscopic imaging of mouse colonic dysplasia, systemic peptide; settings: n = 4, i.v. tail vein, 200 μL of 300 μM
Method in brief: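 Isoflurane-anaesthetized CPC;Apc mice received 200 μL of 300 μM Cy5.5-labeled test peptide via tail vein. NIR endoscopy was done before injection for baseline, then after injection until maximum signal. The adenoma-to-normal intensity ratio came from regions of interest at each time point.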

[8] = test system: HER2 overexpressed by human proximal colonic neoplasia; assay: Peptide immunofluorescence on FFPE human proximal colon specimens; settings: KSP*-Cy5.5 5 μM, 10 min, RT
Method in brief: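 FFPE 5-μm sections were deparaffinized, then antigen-retrieved in 10 mM sodium citrate, 0.05% Tween, pH 6.0, at boiling then sub-boiling for 15 min. They were blocked with protein serum for 15 min at RT and stained with 5 μM Cy5.5-labeled test peptide for 10 min at RT. After PBS washes, anti-HER2 was applied overnight at 4 °C. Mean intensity was read from three 20×20 μm² epithelial boxes per image, avoiding saturated regions. Analysis used log2 transform if needed, one-way ANOVA with Tukey comparisons, and Pearson's coefficient for co-localization.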

dysplastic polyps = settings: FITC-labeled, topical application, patients; cited from earlier work
[9] = target: Human epidermal growth factor receptor 2 (HER2), endogenous on human cells and tissue (human, UniProt P04626 23-1255); assay: flow cytometry on cells
[10] = lapatinib 1, 25, 100, 1000 nM, concentration dependent
[11] = human proximal colon FFPE, n = 30, mean ± sem

Molecule: CS(=O)(=O)CCNCc1ccc(-c2ccc3ncnc(Nc4ccc(OCc5cccc(F)c5)c(Cl)c4)c3c2)o1 [lapatinib, reference compound]
Expression of p-HER2 (p-HER2; [10]): reduced expression | Expression of p-AKT (p-AKT; [10]): reduced expression | Expression of p-ERK (p-ERK; [10]): reduced expression

Molecule: PPSNFKR [PPS*-Cy5.5]
Binding to cell surface (HER2 on HT29 cells [1]): minimal binding | Binding to cell surface (HER2 on SW480 cells): minimal binding | NIR fluorescence at flat adenoma [2]: minimal signal | NIR fluorescence at polypoid adenoma [2]: minimal signal | Staining of normal colon [3]: Minimal staining

Molecule: KSPNPRF [KSP*]
Apparent association time constant, as time (HER2 on HT29 cells [4]): 7.1 min | Phosphorylation of HER2 (p-HER2) (p-HER2; KSP* 5 and 100 μM, Tyr1248): no change | Phosphorylation of AKT (p-AKT) (p-AKT; KSP* 5 and 100 μM, pS473): no change | Phosphorylation of ERK (p-ERK) (p-ERK; KSP* 5 and 100 μM): no change

Molecule: KSPNPRF
Mean fluorescence intensity (rank among top 5 peptides) (Flo1-HER2 cells): highest mean fluorescence intensity

Time of peak T/B ratio (mean intensity) [7]: 100 min
Molecule: KSPNPRF [KSP*-Cy5.5]
Binding to cell surface (HER2 on HT29 cells [1]): binds to the surface | Binding to cell surface (HER2 on SW480 cells): binds to the surface | Binding to siCL treated control cells compared to siHER2 knockdown cells (HER2 on HT29 cells [5]): significantly greater | Co-localization with anti-HER2-AF488, Pearson's coefficient (HER2 on HT29 cells [6]): 0.74 | Apparent association time constant, as time (HER2 on HT29 cells [4]): 7.1 min and 7.14 min | NIR fluorescence at flat adenoma [2]: increased intensity with visible crypt-like structures | NIR fluorescence at polypoid adenoma [2]: increased intensity | Staining of normal colon [3]: Minimal staining | Co-localization with anti-HER2-AF488, Pearson's correlation coefficient ([8]; human colonic dysplasia, then anti-HER2): 0.50 | Mean fluorescence intensity, hyperplastic polyps ([8]; human proximal colon FFPE, n = 12, mean ± sem): 0.12 ± 0.08 | Mean fluorescence intensity, sessile serrated adenomas ([8]; human proximal colon FFPE, n = 13, mean ± sem): 6.07 ± 0.73 | Mean fluorescence intensity, normal [8, 11]: 2.72 ± 0.31 | Mean fluorescence intensity, sporadic adenomas [8, 11]: 11.9 ± 0.61

Molecule: VRPMPLQ
Binding in vivo on dysplastic polyps (dysplastic polyps): specific binding was validated

Kd [9]: 21 nM
Molecule: KSPNPRFGGGSK(Cy5.5)-NH2 [KSP*-Cy5.5 (KSPNPRF peptide labeled with Cy5.5 via a GGGSK linker)]
